Among the data in ChEMBL document CHEMBL3098020, “Synthesis and biological evaluation of novel 2-amino-3-aroyl-4-neopentyl-5-substituted thiophene derivatives as allosteric enhancers of the A₁ adenosine receptor” (Bioorg Med Chem, 2014) are fold change (FC) and inhibition values, retold here.

The target of assay [1] is T1, Adenosine receptor A1 (Homo sapiens) (UniProt P30542).
T1 sequence (whole entry): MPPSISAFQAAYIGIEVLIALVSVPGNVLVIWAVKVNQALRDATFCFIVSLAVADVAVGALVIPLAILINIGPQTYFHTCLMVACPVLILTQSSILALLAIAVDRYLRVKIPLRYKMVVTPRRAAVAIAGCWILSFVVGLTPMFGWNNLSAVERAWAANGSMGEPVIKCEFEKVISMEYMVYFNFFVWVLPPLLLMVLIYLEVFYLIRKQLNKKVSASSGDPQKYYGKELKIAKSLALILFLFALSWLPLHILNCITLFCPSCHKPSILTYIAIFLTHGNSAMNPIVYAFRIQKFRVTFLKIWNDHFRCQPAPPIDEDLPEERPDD
Description: Potentiation of CCPA-induced displacement of [3H]-DPCPX from human adenosine A1 receptor expressed in CHO cell membranes at 10 uM after 90 mins relative to CCPA-treated control. In a few lines: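 CCPA (0.01 nM–1 µM) competition against [³H]DPCPX in hA1-CHO membranes, with or without compound at 10 µM. Nonspecific binding defined with 1 µM DPCPX. Ki calculated from IC50 by the Cheng-Prusoff equation; CCPA Ki shift given as fold change; three experiments.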
A general note: Loss of bound radioactivity is the signal in a displacement assay; it reports binding, not function.

Assay [2] addresses T1, Adenosine receptor A1 (Homo sapiens). Description: Potentiation of [3H]CCPA binding to human adenosine A1 receptor expressed in CHO cell membranes at 10 uM after 90 mins relative to [3H]CCPA-treated control.
In assay [3] the target is T2, Adenosine receptor A3 (Homo sapiens) (UniProt P0DMS8).
T2 sequence (whole entry): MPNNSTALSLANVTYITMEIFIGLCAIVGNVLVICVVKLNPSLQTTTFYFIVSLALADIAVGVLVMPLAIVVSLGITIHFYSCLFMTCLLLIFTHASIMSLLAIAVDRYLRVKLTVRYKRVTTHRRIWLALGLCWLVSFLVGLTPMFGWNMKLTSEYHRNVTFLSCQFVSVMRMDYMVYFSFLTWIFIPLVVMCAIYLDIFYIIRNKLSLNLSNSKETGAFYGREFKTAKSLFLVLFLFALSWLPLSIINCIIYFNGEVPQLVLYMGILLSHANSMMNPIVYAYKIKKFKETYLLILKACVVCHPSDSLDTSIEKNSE
The experiment in a line: Displacement of [3H]-MRE-3008-F20 from human adenosine A3 receptor expressed in CHO cell membranes at 10 uM by scintillation counting analysis relative to control. In a few lines:
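A3-expressing CHO membranes in 50 mM Tris-HCl, 10 mM MgCl₂, 1 mM EDTA pH 7.4 with 2 nM [³H]MRE-3008-F20. Incubated 120 min at 4 °C. Compound 10 µM in 1% DMSO final. Filtration and scintillation counting; percent inhibition of specific binding.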

For assay [4], the target named is Adenosine receptor A2a (Homo sapiens) (UniProt P29274). Description: Displacement of [3H]-ZM241385 from human adenosine A2A receptor expressed in CHO cell membranes at 10 uM by scintillation counting analysis relative to control. The gist of the method:
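A2A-expressing CHO membranes, pretreated with adenosine deaminase, in 50 mM Tris-HCl, 10 mM MgCl₂ pH 7.4 with 1 nM [³H]ZM 241385. Incubated 60 min at 4 °C. Compound 10 µM in 1% DMSO final. Filtration and scintillation counting; percent inhibition of specific binding.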

Assay [5] addresses T1, Adenosine receptor A1 (Homo sapiens). The experiment in a line: Displacement of [3H]-DPCPX from human adenosine A1 receptor expressed in CHO cell membranes at 10 uM by scintillation counting analysis relative to control. In a few lines:
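hA1-CHO membranes, pretreated with adenosine deaminase, in 50 mM Tris-HCl pH 7.4 with 1 nM [³H]DPCPX. Incubated 120 min at 25 °C. Compound 10 µM added from 100-fold DMSO stock, 1% DMSO final. Bound ligand collected on glass-fibre filters and counted by scintillation; percent inhibition of specific binding.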

For assay [6] the target is unchanged. Description: Allosteric enhancement of human adenosine A1 receptor expressed in CHO cells assessed as inhibition of forskolin-stimulated cAMP production at 100 nM preincubated for 10 mins followed by forskolin challenge measured after 5 mins by scintillation counting analysis in presence of CCPA relative to control. It counts as functional, cell-based. In a few lines:
(§1)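 hA1-CHO cells (10⁶ cells/mL) in phosphate buffer with adenosine deaminase 1.0 IU/mL and Ro 20-1724 0.5 mM, preincubated 10 min at 37 °C. Compound added for 10 min, alone or at 100 nM with CCPA 1 pM. Forskolin 1 µM added for 5 min, stopped with cold 6% TCA. cAMP measured by [³H]-cAMP competition protein-binding assay; percent inhibition versus control; three experiments.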

For assay [7] the target is unchanged. Description: Allosteric enhancement of human adenosine A1 receptor expressed in CHO cells assessed as inhibition of forskolin-stimulated cAMP production at 10 uM preincubated for 10 mins followed by forskolin challenge measured after 5 mins by scintillation counting analysis relative to control. Type of assay: functional, cell-based. The gist of the method: as §1
Background: Cyclic AMP is a second messenger, typically raised through Gs and lowered through Gi signalling.

The structures appear in SMILES notation.

Adenosine receptor A2a (Homo sapiens), sequence (P29274 whole entry): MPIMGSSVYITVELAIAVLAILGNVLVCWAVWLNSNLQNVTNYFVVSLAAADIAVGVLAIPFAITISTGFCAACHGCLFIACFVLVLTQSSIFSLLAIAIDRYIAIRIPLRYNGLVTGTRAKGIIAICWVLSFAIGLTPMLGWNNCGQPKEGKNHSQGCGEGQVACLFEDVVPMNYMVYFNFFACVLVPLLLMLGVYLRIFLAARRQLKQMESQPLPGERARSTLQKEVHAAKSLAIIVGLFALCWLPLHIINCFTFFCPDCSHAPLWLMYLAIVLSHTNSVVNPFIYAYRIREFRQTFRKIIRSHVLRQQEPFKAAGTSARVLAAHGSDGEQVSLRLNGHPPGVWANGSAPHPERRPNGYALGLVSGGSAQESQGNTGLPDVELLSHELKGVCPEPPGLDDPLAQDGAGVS

As a reminder, the inhibition is how much of the control response was suppressed. Turning to `CC(C)(C)Cc1c(Br)sc(N)c1C(=O)c1cccc(Cl)c1`, the fold change (FC) in assay [1] worked out at 2.4; in assay [2], 3.6. The inhibition came to 1% in assay [3]; 1% in assay [4]; 1% in assay [5]; 48% in assay [6]; 45% in assay [7].

As to `CC(C)(C)Cc1c(-c2cccs2)sc(N)c1C(=O)c1ccc(Cl)cc1`, the fold change (FC) in assay [1] is 3.9; in assay [2], 6.2. For the same molecule, the inhibition in assay [3] was 1%; in assay [4], 2%; in assay [5] it was 1%; in assay [6] it was 62%; in assay [7] it was 58%.

In the case of `CC(C)c1ccc(-c2sc(N)c(C(=O)c3ccc(Cl)cc3)c2CC(C)(C)C)cc1`, the values for the fold change (FC) in assay [1] and in assay [2] were 4.1 and 5.6, respectively. Further, the inhibition in assay [3] is 1%; in assay [4] it was 1%; in assay [5], 1%; in assay [6], 58%; in assay [7], 56%.

Take `CC(C)(C)Cc1c(-c2c(F)cccc2F)sc(N)c1C(=O)c1ccc(Cl)cc1`: the fold change (FC) in assay [1] was determined as 2.4; in assay [2], 4.2. Besides, the inhibition in assay [3] amounted to 1%; in assay [4], 2%; in assay [5] it was 1%; in assay [6], 46%; in assay [7], 45%.

In the case of `CC(C)(C)Cc1c(-c2ccccc2)sc(N)c1C(=O)c1ccc(Cl)c(Cl)c1`, the fold change (FC) turned out to be 4.8 in assay [1] and 5.9 in assay [2]. Moreover, the inhibition in assay [3] came to 6%; in assay [4], 1%; in assay [5] it was 1%; in assay [6], 57%; in assay [7], 56%.

`Cc1ccc(C(=O)c2c(N)sc(Br)c2CC(C)(C)C)cc1`: the fold change (FC) in assay [1] was 4.3; in assay [2] it was 6.4. Also, the inhibition in assay [3] is 1%; in assay [4], 1%; in assay [5], 1%; in assay [6], 63%; in assay [7], 61%.

For `Cc1c(-c2ccccc2)sc(N)c1C(=O)c1ccc(Cl)cc1`, the fold change (FC) in assay [1] and in assay [2] was 1.5 in each case. For the same molecule, the inhibition is 1% in assay [3]; 8% in assay [4]; 1% in assay [5]; 20% in assay [6]; 18% in assay [7].

Consider `COc1ccc(-c2sc(N)c(C(=O)c3ccc(Cl)cc3)c2C)cc1`, for which the fold change (FC) amounted to 1.8 in assay [1] and 2.1 in assay [2]. Moreover, the inhibition in assay [3] stood at 1%; in assay [4] it was 1%; in assay [5], 1%; in assay [6] it was 22%; in assay [7], 24%.

As for `CC(C)(C)Cc1c(-c2ccccc2)sc(N)c1C(=O)c1ccccc1Cl`, the fold change (FC) turned out to be 3.9 in assay [1] and 5.4 in assay [2]. In addition, the inhibition in assay [3] stood at 1%; in assay [4], 1%; in assay [5], 1%; in assay [6] it was 41%; in assay [7], 38%.

Consider `Cc1sc(N)c(C(=O)c2ccc(Cl)cc2)c1-c1ccccc1`, for which the fold change (FC) in assay [1] was 1.6; in assay [2], 1.4. The inhibition came to 1% in assay [3]; 1% in assay [4]; 1% in assay [5]; 21% in assay [6]; 16% in assay [7].

Consider `COc1ccc(-c2sc(N)c(C(=O)c3cccc(C(F)(F)F)c3)c2CC(C)(C)C)cc1`, for which the fold change (FC) was determined as 1.8 in assay [1] and 4 in assay [2]. The inhibition stood at 1% in assay [3]; 1% in assay [4]; 2% in assay [5]; 46% in assay [6]; 44% in assay [7].

With `CC(C)(C)Cc1c(-c2ccc3c(c2)OCO3)sc(N)c1C(=O)c1ccc(Cl)cc1`, the fold change (FC) in assay [1] was 5.2; in assay [2] it was 6.6. Besides, the inhibition in assay [3] is 1%; in assay [4], 1%; in assay [5], 1%; in assay [6], 59%; in assay [7], 61%.

Consider `CC(C)(C)Cc1c(-c2cc(F)ccc2F)sc(N)c1C(=O)c1ccc(Cl)cc1`, for which the fold change (FC) amounted to 3.4 in assay [1] and 5.3 in assay [2]. Moreover, the inhibition in assay [3] was 1%; in assay [4] it was 1%; in assay [5], 3%; in assay [6], 45%; in assay [7] it was 46%.

As for `Cc1c(Br)sc(N)c1C(=O)c1ccc(Cl)cc1`, the fold change (FC) was determined as 1.9 in assay [1] and 1.8 in assay [2]. In addition, the inhibition in assay [3] worked out at 1%; in assay [4], 1%; in assay [5], 1%; in assay [6], 25%; in assay [7], 21%.

Take `CC(C)(C)c1csc(N)c1C(=O)c1ccc(Cl)cc1`: the fold change (FC) in assay [1] was determined as 1.6; in assay [2] it was 1.3. For the same molecule, the inhibition in assay [3] was found to be 1%; in assay [4] it was 1%; in assay [5] it was 1%; in assay [6], 18%; in assay [7] it was 11%.

`CC(C)(C)Cc1c(-c2cccc(F)c2F)sc(N)c1C(=O)c1ccc(Cl)cc1`: the fold change (FC) in assay [1] came to 4.9; in assay [2], 6.1. Besides, the inhibition was determined as 1% in assay [3]; 3% in assay [4]; 1% in assay [5]; 63% in assay [6]; 60% in assay [7].

For `COc1ccc(-c2sc(N)c(C(=O)c3ccc(Cl)c(Cl)c3)c2CC(C)(C)C)cc1`, the fold change (FC) in assay [1] is 4.3; in assay [2] it was 6. For the same molecule, the inhibition in assay [3] came to 1%; in assay [4], 1%; in assay [5], 1%; in assay [6] it was 52%; in assay [7], 54%.

As for `Cc1sc(N)c(C(=O)c2cccc(C(F)(F)F)c2)c1C`, the fold change (FC) amounted to 1.5 in assay [1] and 1.3 in assay [2]. Also, the inhibition in assay [4] and in assay [5] was 1% each time.

For the molecule `CC(C)(C)Cc1csc(N)c1C(=O)c1cccc(C(F)(F)F)c1`, the fold change (FC) in assay [1] was 1.7; in assay [2], 2.6. In addition, the inhibition in assay [3] came to 1%; in assay [4], 1%; in assay [5], 1%; in assay [6], 30%; in assay [7], 28%.

As for `CC(C)Cc1csc(N)c1C(=O)c1ccc(Cl)cc1`, the fold change (FC) in assay [1] stood at 3.4; in assay [2], 1.6. Moreover, the inhibition was found to be 1% in assay [3]; 1% in assay [4]; 1% in assay [5]; 19% in assay [6]; 17% in assay [7].
